RGS4 block – RGS4 inhibitors, primary screen, cell-based, HEK293 M3R inducible RGS4, calcium flux; AID 463165, 2010; B-score at 10 µM; 310,000 compounds, 0.45% hits; Fluo-4 calcium flux; hits give high values; triggered by carbachol at its EC20;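 active = B-score, a plate-corrected calcium signal, over three deviations above library mean, with baseline fluorescence within five deviations of library mean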;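 also: RGS4 expression induced by doxycycline in cells with stable M3 receptor; B-score is computed from the integrated fluorescence ratio over baseline after carbachol; higher B-score means a larger calcium signal and so more RGS4 inhibition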
Target sequence (P49798 whole entry, looked up): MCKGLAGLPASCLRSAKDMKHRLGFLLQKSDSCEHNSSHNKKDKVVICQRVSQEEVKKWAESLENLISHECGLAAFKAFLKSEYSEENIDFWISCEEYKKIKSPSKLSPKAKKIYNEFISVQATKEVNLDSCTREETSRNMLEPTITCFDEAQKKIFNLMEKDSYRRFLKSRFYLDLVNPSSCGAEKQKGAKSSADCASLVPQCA
MrgX1 allo act – positive allosteric modulators of MrgX1, primary screen, HEK293 cells, Fluo-4 calcium flux | Mas-related G-protein coupled receptor member X1 (Homo sapiens), Q96LB2 | FDSS; hits give high values | B-score at 10 µM | 310,000 compounds, 0.63% hits;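 active = plate-corrected calcium response at least 3 library SD above typical, normal starting fluorescence, not activating the receptor alone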;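 also: compound read alongside a low EC10 to EC30 dose of BAM8-22 agonist; peak minus trough fluorescence over baseline measured at the second addition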
Target sequence (Q96LB2 whole entry, looked up): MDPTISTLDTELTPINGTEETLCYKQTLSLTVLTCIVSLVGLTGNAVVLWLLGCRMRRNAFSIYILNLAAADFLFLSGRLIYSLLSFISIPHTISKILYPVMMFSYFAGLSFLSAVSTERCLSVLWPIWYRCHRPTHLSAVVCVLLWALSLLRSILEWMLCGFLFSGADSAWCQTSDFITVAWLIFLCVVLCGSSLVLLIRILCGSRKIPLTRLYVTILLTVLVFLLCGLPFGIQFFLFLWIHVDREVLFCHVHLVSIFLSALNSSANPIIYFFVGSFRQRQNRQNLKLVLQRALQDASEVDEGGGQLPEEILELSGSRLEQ
RGS4 act – RGS4 potentiators or activators, primary screen, cell-based, HEK293 M3R inducible RGS4, calcium flux; B-score at 10 µM; AID 463111, 2010; carbachol calcium flux Fluo4; hits give low values; 310,000 compounds, 0.92% hits;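 active = B-score of the integrated calcium signal more than 4 SD below the library mean, with starting fluorescence not abnormally high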;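 also: negative B-score means reduced calcium response which marks RGS4 activation or potentiation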
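Detection: kinetic calcium fluorescence imaging with Fluo4-AM dye, 2 µM / Material: HEK293 cells with stable M3R and inducible RGS4 / Schedule: recording 10 s baseline at 1 Hz, 100 s post-agonist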
MrgX1 antag – antagonists of human MrgX1 receptor, primary screen, HEK293 cells, Fluo-4 calcium flux; AID 588676, 2011; 310,000 compounds, 1.3% hits; B-score at 10 µM; BAM8-22 antagonism; hits give low values;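 active = calcium-response B-score plate-corrected more than 3 library SD below zero, starting fluorescence within 5 deviations, no agonist response on first addition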;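 also: peak minus trough fluorescence over baseline after final BAM8-22 challenge near maximal dose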
MrgX1 ag – agonists of human MrgX1 receptor, primary screen, HEK293 cells, Fluo-4 calcium flux; Mas-related G-protein coupled receptor member X1 (Homo sapiens), Q96LB2; Fluo-4 calcium fluorescence, agonist mode; hits give high values; B-score at 10 µM; 310,000 compounds, 0.44% hits; AID 588627, 2011;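 active = calcium response B-score plate-corrected fluorescence ratio at least 3 library SD, with starting fluorescence B-score inside 5 SD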
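Assay system: stable human MrgX1 HEK293 cell line. Quantity: 15,000 cells per well. Schedule: cells plated overnight, dye loaded 0.5 h 37 °C, 0.5 h room temperature. Detection: Fluo-4 NW calcium-flux fluorescence, kinetic read. Read-out basis: peak-minus-minimum fluorescence over baseline, converted to B scores. Control set: positive and negative control wells on each plate.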
MrgX1 ant reconf – MrgX1 receptor antagonists, duplicate retest, confirmation, HEK293 cells, Fluo-4 calcium flux; 2,300 compounds, 19% hits; shares compounds with MrgX1 antag; BAM8-22 calcium flux; hits give low values; AID 602420, 2012; remaining BAM8-22 calcium response % of control (hits give low values), % at 10 µM;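 active = remaining agonist calcium response no higher than 100% minus 3 SD of agonist-only control wells, with starting fluorescence near control levels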;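 also: agonist BAM8-22 given at a near maximal EC90 to ECmax level; peak minus minimum fluorescence divided by baseline after agonist addition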
HEK293 Ca flux – nonspecific calcium signal in parental HEK293, confirmation, counter-screen for MrgX1 antagonist project, parental HEK293 cells, Fluo-4 calcium flux | shares compounds with MrgX1 antag | Fluo-4 calcium fluorescence, FDSS | fluorescence ratio F(max-min)/F0 at 10 µM | 4,000 compounds, 2% hits | AID 624111, 2012;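 active = duplicate-averaged calcium fluorescence ratio at least three times the standard deviation of buffer wells, a nonspecific response in parental cells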
HEK293 Ca counter – calcium response in parental HEK293 cells, primary screen, counter-screen for MrgX1 allosteric activator project, cell-based, Fluo-4 calcium flux, duplicate. Fluo-4 fluorescence ratio; hits give high values. 4,000 compounds, 0.4% hits. fluorescence ratio F(max-min)/F0 at 10 µM. shares compounds with MrgX1 antag. AID 624114, 2012;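 active = calcium fluorescence ratio, averaged over duplicates, at least 3 SD of the buffer-well ratio, meaning a nonspecific response in receptor-free cells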;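 also: untransfected parental HEK293 lacking MrgX1 used as counterscreen for MrgX1 allosteric activators; fluorescence change taken during the second addition on a kinetic imager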
HEK293 Ca cntr2 – calcium response in parental HEK293 cells, primary screen, counter-screen for MrgX1 agonist project, cell-based, Fluo-4 calcium flux, duplicate, agonist mode; shares compounds with MrgX1 antag; Fluo-4 calcium fluorescence (FDSS); hits give high values; fluorescence ratio F(max-min)/F0 at 10 µM; 4,000 compounds, 8.7% hits; AID 624115, 2012;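 active = calcium fluorescence ratio at least three times the spread of buffer wells, meaning a non-specific response in parental cells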
Starred values were filed as active, the others as inactive. Rows were chosen to be rich in hits. Some 3.5% of all compounds tested hit in one or more screens of this group.

Screening O=C(NC1CCCCCC1)c1ccc(Cl)c(S(=O)(=O)N2CCOCC2)c1 returned RGS4 block inactive, MrgX1 allo act inactive, RGS4 act inactive, MrgX1 antag inactive and MrgX1 ag inactive.
For Cc1ccc2[nH]c3c(NCc4ccccc4)ncnc3c2c1 the results were RGS4 block inactive, MrgX1 allo act inactive, RGS4 act inactive, MrgX1 antag -7.4*, MrgX1 ag inactive, MrgX1 ant reconf inactive, HEK293 Ca flux inactive, HEK293 Ca counter inactive and HEK293 Ca cntr2 inactive.
Cc1cc(C)n(CCN(C)C(=O)C2CCC(=O)N(CCc3cccc(F)c3)C2)n1 (stereo not given) was read as RGS4 block inactive, MrgX1 allo act inactive, RGS4 act inactive, MrgX1 antag inactive and MrgX1 ag inactive.
`CCNC(=S)Nc1ccc(Cl)cc1` gave RGS4 block inactive, MrgX1 allo act inactive, RGS4 act inactive, MrgX1 antag -6*, MrgX1 ag inactive, MrgX1 ant reconf inactive, HEK293 Ca flux inactive, HEK293 Ca counter inactive and HEK293 Ca cntr2 inactive.
For CCOc1ccccc1/C=C/c1onc(C)c1S(=O)(=O)N1CCC(C(=O)N2CCCCCC2)CC1 the results were RGS4 block inactive, MrgX1 allo act inactive, RGS4 act inactive, MrgX1 antag inactive and MrgX1 ag inactive.
For Cc1ccc2[nH]c(=O)c(CN(CCN3CCOCC3)C(=O)Nc3ccc(F)cc3)cc2c1 the results were RGS4 block inactive, MrgX1 allo act inactive, RGS4 act inactive, MrgX1 antag -5.2*, MrgX1 ag inactive, MrgX1 ant reconf inactive, HEK293 Ca flux inactive, HEK293 Ca counter inactive and HEK293 Ca cntr2 inactive.
O=C(NNS(=O)(=O)c1ccc2ccccc2c1)C1CCN(Cc2ccccc2)CC1 was read as RGS4 block inactive, MrgX1 allo act inactive, RGS4 act inactive, MrgX1 antag inactive and MrgX1 ag inactive.
Cc1ccccc1NC(=O)Nc1ccc2c(c1)CCC2 was read as RGS4 block inactive, MrgX1 allo act inactive, RGS4 act inactive, MrgX1 antag inactive and MrgX1 ag inactive.
COc1ccccc1-c1nnc(SCC(=O)OC(C)C)o1 was read as RGS4 block inactive, MrgX1 allo act inactive, RGS4 act inactive, MrgX1 antag -6.6*, MrgX1 ag inactive, MrgX1 ant reconf inactive, HEK293 Ca flux inactive, HEK293 Ca counter inactive and HEK293 Ca cntr2 inactive.
Screening Cc1ccc(C(=O)OCc2nnc(-c3ccccc3)o2)cc1S(=O)(=O)N1CCOCC1 returned RGS4 block inactive, MrgX1 allo act inactive, RGS4 act inactive, MrgX1 antag -4.6*, MrgX1 ag inactive, MrgX1 ant reconf 83%*, HEK293 Ca flux inactive, HEK293 Ca counter inactive and HEK293 Ca cntr2 inactive.
Screening CN1C(=O)S/C(=C/c2cccnc2)C1=O returned RGS4 block inactive, MrgX1 allo act inactive, RGS4 act inactive, MrgX1 antag inactive and MrgX1 ag inactive.

Bioassay records (PubChem BioAssay)
